The results in this text go back to ChEMBL document CHEMBL3400126, “Benzo-fused lactams from a diversity-oriented synthesis (DOS) library as inhibitors of scavenger receptor BI (SR-BI)-mediated lipid uptake” (Bioorg Med Chem Lett, 2015).

≈ marks a conversion by molar mass, not a printed value. Calls of active or inactive are those of the source. No cut-off for these calls is given here.

For data set [1], the target named is T1, Scavenger receptor class B member 1 (Mus musculus) (UniProt Q61009).
T1 sequence (whole entry): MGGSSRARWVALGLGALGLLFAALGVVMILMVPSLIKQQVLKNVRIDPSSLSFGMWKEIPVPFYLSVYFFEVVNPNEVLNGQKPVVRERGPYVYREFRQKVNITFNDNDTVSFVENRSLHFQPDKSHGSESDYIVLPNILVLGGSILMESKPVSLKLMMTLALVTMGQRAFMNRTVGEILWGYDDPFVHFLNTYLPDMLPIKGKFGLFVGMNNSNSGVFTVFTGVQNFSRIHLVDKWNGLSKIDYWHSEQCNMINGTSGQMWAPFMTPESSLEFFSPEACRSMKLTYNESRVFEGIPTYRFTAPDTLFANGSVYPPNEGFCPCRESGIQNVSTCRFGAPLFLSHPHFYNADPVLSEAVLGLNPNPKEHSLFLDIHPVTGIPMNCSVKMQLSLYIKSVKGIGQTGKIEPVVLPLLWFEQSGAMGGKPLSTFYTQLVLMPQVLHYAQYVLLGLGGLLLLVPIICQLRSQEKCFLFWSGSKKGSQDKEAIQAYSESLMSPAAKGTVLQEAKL
The experiment in a line: (§1) Inhibition of mouse SR-B1 overexpressed in CHO cells assessed as inhibition of [3H]cholesteryl ester uptake into cells after 2 to 3 hrs by liquid scintillation counting. It counts as cell-based. A digest of the protocol: (§2)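 IdlA[mSR-BI] cells exposed to HDL carrying [³H]-labeled cholesteryl oleate ester; cellular uptake of [³H]CE measured across a compound dilution series, IC₅₀ from dose-response curve.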

Data set [2] can be described thus: Aqueous solubility of the compound in PBS at pH 7.4 with 1 % DMSO after 24 hrs by UPLC-MS analysis. It counts as physicochemical. To be noted: for solubility: buffer, pH 7.4, 24 h.
In data set [3] the test system is CHO. The experiment in a line: Cytotoxicity against CHO cells after 24 hrs by CellTiterGlo assay. It counts as cell-based, Cricetulus griseus. To be noted: chinese hamster. A digest of the protocol:
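IdlA[mSR-BI] cells (CHO overexpressing mouse SR-BI) incubated with compound for 24 h; cellular ATP levels read by CellTiter-Glo luminescence.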
On the technique in general: ATP-based viability assays read luminescence as a measure of living cells.

For data set [4], the target named is T2, Scavenger receptor class B member 1 (Mus musculus, UniProt Q61009).
T2 sequence (Q61009 whole entry): T1 sequence (whole entry)
The data set can be described thus: Inhibition of mouse SR-B1 overexpressed in CHO cells assessed as inhibition of transfer of the fluorescent lipid DiI from HDL particles to cells after 3 hrs. The class given is cell-based. A digest of the protocol:
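Primary assay: uptake of fluorescent lipid DiI from DiI-labeled HDL particles into IdlA[mSR-BI] cells, i.e. CHO cells overexpressing mouse SR-BI. Read-out is cell-associated DiI fluorescence. Compounds that quenched DiI-HDL fluorescence in a dose-dependent manner were excluded by counterscreen. 1 μM BLT-1 served as positive control.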

Data set [5] has as its target T2, Scavenger receptor class B member 1. The data set is described as §1. The class given is cell-based. A digest of the protocol: as §2
Data set [6] concerns the target T1, Scavenger receptor class B member 1 (Mus musculus). The data set can be described thus: Inhibition of mouse SR-B1 overexpressed in CHO cells assessed as inhibition of transfer of the fluorescent lipid DiI from HDL particles to cells at 1 uM after 3 hrs. It counts as cell-based.

Turning to `COCC(=O)n1ccc2cc(-c3csc(NC(=O)c4cc(OC)cc(OC)c4)n3)ccc21`, in data set [1], the inhibition (in general, how much of the control response was suppressed) was “Active”. Moreover, in data set [2] (PBS with 1% DMSO, pH 7.4), the solubility (usually the dissolved amount per volume that the medium holds) at 24 h is 0.57 µM (≈ 0.257 µg/mL). Consider `C[C@@H]1CN([C@H](C)CO)C(=O)c2cc(NC(=O)Cc3cn(C)c4ccccc34)ccc2O[C@H]1CN(C)S(=O)(=O)c1cn(C)cn1`, for which the Activity result in data set [3] is listed as “Non-toxic”. Further, the concentration for half-maximal inhibition (IC50) – broadly, the concentration needed to halve the response being measured – in data set [4] was 6400 nM. In data set [2], this molecule displayed a solubility of 79 µM (≈ 49.2 µg/mL). With `C[C@@H]1CN([C@H](C)CO)C(=O)c2cc(NC(=O)Cc3cn(C)c4ccccc34)ccc2O[C@H]1CN(C)Cc1ccc(C(F)(F)F)cc1`, the Activity entry in data set [3] is “Non-toxic”. Further, the half-inhibitory concentration (IC50) in data set [4] is 650 nM. In the case of `C[C@H](CO)N1C[C@H](C)[C@H](CN(C)S(=O)(=O)c2ccc(Cl)cc2)Oc2ccc(NC(=O)Cc3cn(C)c4ccccc34)cc2C1=O`, in data set [3], the Activity entry is “Non-toxic”. For the same molecule, the half-maximal inhibitory concentration (IC50) in data set [4] was greater than 25000 nM.

As for `C[C@@H]1CN([C@H](C)CO)C(=O)c2cc(NC(=O)Cc3cn(C)c4ccccc34)ccc2O[C@H]1CN(C)S(=O)(=O)c1ccc(Cl)cc1`, the Activity result in data set [3] was “Non-toxic”. In addition, in data set [4], the IC50 was 180 nM. For the same molecule, the solubility in data set [2] is 0.1 µM (≈ 0.0653 µg/mL). As for `C[C@@H]1CN([C@H](C)CO)C(=O)c2cc(NC(=O)Nc3ccc(F)cc3)ccc2O[C@H]1CN(C)S(=O)(=O)c1ccc(Cl)cc1`, in data set [3], the Activity result is listed as “Non-toxic”. Further, in data set [4], the IC50 was 92 nM. Taken in the same sequence, the figures for `C[C@H]1CN([C@@H](C)CO)C(=O)c2cc(NC(=O)Cc3cn(C)c4ccccc34)ccc2O[C@H]1CN(C)S(=O)(=O)c1ccc(Cl)cc1` were “Non-toxic” and 12300 nM. Taken in the same sequence, the figures for `C[C@@H]1CN([C@H](C)CO)C(=O)c2cc(NC(=O)C3CCCCC3)ccc2O[C@H]1CN(C)S(=O)(=O)c1ccc(Cl)cc1` were “Non-toxic” and 54 nM. In the case of `C[C@@H]1CN([C@H](C)CO)C(=O)c2cc(NC(=O)Cc3cn(C)c4ccccc34)ccc2O[C@H]1CN(C)C(=O)NC1CCCCC1`, the Activity result in data set [3] was “Non-toxic”. For the same molecule, the IC50 in data set [4] was 9200 nM.

In the case of `COc1ccc(CN(C)C[C@@H]2Oc3ccc(NC(=O)Cc4cn(C)c5ccccc45)cc3C(=O)N([C@H](C)CO)C[C@H]2C)cc1`, the Activity result in data set [3] is recorded as “Non-toxic”. For the same molecule, in data set [4], the IC50 was 2600 nM. Consider `C[C@@H]1CN([C@H](C)CO)C(=O)c2cc(NC(=O)Cc3cn(C)c4ccccc34)ccc2O[C@H]1CN(C)Cc1ccncc1`, for which the Activity entry in data set [3] is given as “Non-toxic”. Also, the IC50 in data set [4] is 1300 nM. Turning to `C[C@@H]1CN([C@H](C)CO)C(=O)c2cc(NC(=O)Cc3cn(C)c4ccccc34)ccc2O[C@H]1CN(C)CC1CCCCC1`, the Activity entry in data set [3] is listed as “Non-toxic”. In addition, in data set [4], the IC50 is 9200 nM. Taken in the same sequence, the figures for `C[C@@H]1CN([C@H](C)CO)C(=O)c2cc(NC(=O)CCC(F)(F)F)ccc2O[C@H]1CN(C)S(=O)(=O)c1ccc(Cl)cc1` were “Non-toxic” and 260 nM. Consider `COc1ccc(S(=O)(=O)N(C)C[C@@H]2Oc3ccc(NC(=O)Cc4cn(C)c5ccccc45)cc3C(=O)N([C@H](C)CO)C[C@H]2C)cc1`, for which the Activity entry in data set [3] is given as “Non-toxic”. The IC50 in data set [4] was 2000 nM. As to `COc1c(NC(=O)C(=O)c2ccc(OCCN3CCOCC3)c3ccccc23)cc(C(C)(C)C)cc1NS(C)(=O)=O` [ITX-5061], the IC50 in data set [5] amounted to 770 nM. Turning to `COC[C@@H](C)N1C[C@@H](C)[C@H](CN(C)S(=O)(=O)c2ccc(Cl)cc2)Oc2ccc(NC(=O)NC(C)C)cc2C1=O`, the Activity result in data set [3] is “Non-toxic”. In data set [4], the half-maximal inhibitory concentration (IC50) came to 8000 nM. On to `C[C@@H]1CN([C@H](C)CN)C(=O)c2cc(NC(=O)Cc3cn(C)c4ccccc34)ccc2O[C@H]1CN(C)S(=O)(=O)c1ccc(Cl)cc1`, for which the Activity result in data set [3] is “Non-toxic”. Besides, the concentration for half-maximal inhibition (IC50) in data set [4] is greater than 25000 nM. With `C[C@@H]1CN([C@H](C)CO)C(=O)c2cc(NC(=O)Cc3cn(C)c4ccccc34)ccc2O[C@H]1CN(C)S(=O)(=O)c1ccccc1`, the Activity result in data set [3] is on record as “Non-toxic”. Moreover, in data set [4], the 50% inhibitory concentration (IC50) was determined as 220 nM. `C[C@H](C(=O)NC1CCCC1)N(C(=O)Cn1nnc(-c2ccc3c(c2)OCO3)n1)C1CCCCC1`: the IC50 in data set [5] amounted to 5 nM. With `C[C@@H]1CN([C@H](C)CO)C(=O)c2cc(NC(=O)C3CCCCC3)ccc2O[C@H]1CN(C)S(=O)(=O)c1ccccc1Cl`, the Activity entry in data set [3] is “Non-toxic”. The IC50 in data set [4] came out at 180 nM. As for `CC(C)NC(=O)Nc1cccc2c1O[C@@H](CN(C)S(=O)(=O)c1ccc(Cl)cc1)[C@H](C)CN([C@H](C)CO)C2=O`, the Activity entry in data set [3] was “Non-toxic”. Moreover, in data set [4], the half-inhibitory concentration (IC50) is greater than 25000 nM. Regarding `C[C@@H]1CN([C@H](C)CO)C(=O)c2cc(NC(=O)Cc3cn(C)c4ccccc34)ccc2O[C@H]1CN(C)S(=O)(=O)c1ccc(F)cc1`, in data set [3], the Activity result is recorded as “Non-toxic”. For the same molecule, in data set [4], the IC50 was found to be 560 nM. As to `CCCCCCC1CCC/C1=N\NC(N)=S` (configuration not stated), the inhibition in data set [6] was greater than 70%. On to `C[C@@H]1CN([C@H](C)CO)C(=O)c2cc(NC(=O)CCCN(C)C)ccc2O[C@H]1CN(C)S(=O)(=O)c1ccc(Cl)cc1`, for which the Activity entry in data set [3] is “Non-toxic”. Further, the IC50 in data set [4] was greater than 25000 nM. In the same order, the values of `C[C@@H]1CN([C@H](C)CO)C(=O)c2cc(NC(=O)Nc3ccccc3)ccc2O[C@H]1CN(C)S(=O)(=O)c1ccc(Cl)cc1` are “Non-toxic” and greater than 25000 nM. `C[C@@H]1CN([C@H](C)CO)C(=O)c2cc(NC(=O)C3CCOCC3)ccc2O[C@H]1CN(C)S(=O)(=O)c1ccc(Cl)cc1`: the Activity entry in data set [3] is on record as “Non-toxic”. The 50% inhibitory concentration (IC50) in data set [4] is greater than 25000 nM. `C[C@@H]1CN([C@H](C)CO)C(=O)c2cc(NC(=O)C3CC3)ccc2O[C@H]1CN(C)S(=O)(=O)c1ccc(Cl)cc1`: the Activity entry in data set [3] is “Non-toxic”. In addition, in data set [4], the IC50 amounted to 2100 nM. In the same order, the values of `C[C@@H]1CN([C@H](C)CO)C(=O)c2cc(NS(=O)(=O)c3ccc(F)cc3)ccc2O[C@H]1CN(C)S(=O)(=O)c1ccc(Cl)cc1` are “Non-toxic” and 14000 nM. For `C[C@@H]1CN([C@@H](C)CO)C(=O)c2cc(NC(=O)Cc3cn(C)c4ccccc34)ccc2O[C@H]1CN(C)S(=O)(=O)c1ccc(Cl)cc1`, the Activity entry in data set [3] is on record as “Non-toxic”. Besides, the IC50 in data set [4] is 910 nM. Consider `C[C@@H]1CN([C@@H](C)CO)C(=O)c2cc(NC(=O)Cc3cn(C)c4ccccc34)ccc2O[C@@H]1CN(C)S(=O)(=O)c1ccc(Cl)cc1`, for which the Activity result in data set [3] is “Non-toxic”. Besides, the IC50 in data set [4] is 10000 nM. As to `C[C@H]1CN([C@@H](C)CO)C(=O)c2cc(NC(=O)Cc3cn(C)c4ccccc34)ccc2O[C@@H]1CN(C)S(=O)(=O)c1ccc(Cl)cc1`, in data set [3], the Activity result is “Non-toxic”. In addition, the IC50 in data set [4] came to 17400 nM. Take `C[C@@H]1CN([C@H](C)CO)C(=O)c2cc(NC(=O)Cc3cn(C)c4ccccc34)ccc2O[C@H]1CN(C)S(C)(=O)=O`: in data set [3], the Activity entry is reported as “Non-toxic”. Moreover, the half-maximal inhibitory concentration (IC50) in data set [4] is 9900 nM. Taken in the same sequence, the figures for `C[C@@H]1CN([C@H](C)CO)C(=O)c2cc(NC(=O)Cc3cn(C)c4ccccc34)ccc2O[C@H]1CN(C)Cc1ccccc1` were “Non-toxic” and 1600 nM. Take `C[C@@H]1CN([C@H](C)CO)C(=O)c2cc(NS(=O)(=O)c3ccccc3)ccc2O[C@H]1CN(C)S(=O)(=O)c1ccc(Cl)cc1`: the Activity entry in data set [3] was “Non-toxic”. In addition, the IC50 in data set [4] was 3200 nM.
